Type in all cases: cell-based
Series [1] concerns H4. Briefly: Induction of alpha-secretase-mediated reduction in amyloid beta secretion in human H4 cells expressing wild type betaAPP695 at 30 uM after 24 hrs […] relative to control. More on the design: scale not given: the % may be the effect or the level left. Summed up: (§1)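 Serum-starved H4βAPP695wt cells are treated for 24 h with drug in DMSO (0.02% DMSO vehicle control). Total Aβ in conditioned medium is measured by sandwich ELISA with 6E10 capture and 4G8 detection, normalized to lysate protein by BCA. Cytotoxicity is read as total cell protein. Quadruplicate wells in 1-4 independent experiments give the % decrease versus vehicle.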

Series [2] deals with H4. Briefly: Cytotoxicity against human H4 cells expressing wild type betaAPP695 assessed as decrease in cell protein at 30 uM after 24 hrs. Details: scale not given: the % may be the effect or the level left. The following applies: h4, 24 h. The gist of the method:
as §1

Series [3] deals with H4. The series is described as follows: Cytotoxicity against human H4 cells expressing wild type betaAPP695 assessed as decrease in cell protein at 10 uM after 24 hrs. More on the design: scale not given: the % may be the effect or the level left. As to conditions: h4, 24 h. The gist of the method: as §1
The subject of series [4] is H4. The series is described as follows: Induction of alpha-secretase-mediated reduction in amyloid beta secretion in human H4 cells expressing wild type betaAPP695 treated with media containing human THLE3 cells incubated with 10 uM compound for 24 hrs […]. More on the design: scale not given: the % may be the effect or the level left. The following applies: in the assay text read “20 uM” for “10 uM”.

The test system of series [5] is H4. Briefly: Induction of alpha-secretase-mediated reduction in amyloid beta secretion in human H4 cells expressing wild type betaAPP695 at 10 uM after 24 hrs […] relative to control. Details: scale not given: the % may be the effect or the level left. Summed up:
as §1

The test system of series [6] is H4. The series is described as follows: Induction of alpha-secretase-mediated reduction in amyloid beta secretion in human H4 cells expressing wild type betaAPP695 assessed as remaining drug activity treated with media containing human THLE3 cells incubated with 10 uM compound for 24 hrs measured 24 hrs after media treatment […].
The subject of series [7] is H4. Briefly: Induction of alpha-secretase-mediated reduction in amyloid beta secretion in human H4 cells expressing wild type betaAPP695 placed in lower chamber treated with […] compound placed in upper chamber containing human Caco-2 cells for 4 hrs measured 24 hrs after media treatment […]. Details: scale not given: the % may be the effect or the level left. Summed up: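 Caco-2 cells are seeded at 70000 per Transwell insert and grown 21 days to TEER >160 Ω/cm2. Drug at 40 μM with 20 μg/mL lucifer yellow goes in the apical chamber in serum-free medium. After 4 h, basal medium is checked for lucifer yellow and applied to H4βAPP695wt cells for 24 h. Secreted Aβ by ELISA is compared with direct 10 μM drug as % activity passing.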

Take `O=C(NCCSCc1cccc(O)c1)c1c(Cl)cccc1Cl`: the Activity in the series with H4 [1] was 67.7%; in the series with H4 [2], 6.6%; in the series on H4 [3], 6.3%; with H4 [4], 23.1%; in the series with H4 [5], 56.4%; in the series on H4 [6], 41%.

Turning to `O=C(NCCS(=O)(=O)Cc1cccc(Cl)c1)c1c(Cl)cccc1Cl`, the Activity was 9.3% in the series on H4 [1], -3.8% with H4 [2], -2.2% in the series with H4 [3] and 8.9% in the series on H4 [5].

Turning to `O=C(NCCSCc1cccc([N+](=O)[O-])c1)c1c(Cl)cccc1Cl`, the Activity came to 72.5% with H4 [1], 24.6% in the series on H4 [2], 7.5% in the series with H4 [3] and 58.5% in the series on H4 [5].

On to `O=C(NCC[S+]([O-])Cc1cccc(O)c1)c1c(Cl)cccc1Cl` (stereo unspecified), for which the Activity was 15.9% in the series with H4 [1], 4.4% in the series on H4 [2], 2.8% in the series on H4 [3] and -23.7% with H4 [5].

On to `O=C(NCCSCc1cc(O)cc(O)c1)c1c(Cl)cccc1Cl`, for which the Activity in the series on H4 [1] is 17.2%; in the series on H4 [2], -0.7%; in the series on H4 [3], -0.4%; in the series on H4 [5], 3.1%.

For `COc1ccc(CSCCNC(=O)c2c(Cl)cccc2Cl)cc1`, the Activity with H4 [1] turned out to be 1.1%; in the series on H4 [2] it was 12.7%; in the series on H4 [3], 6.7%; in the series on H4 [5], 1.6%.

As for `O=C(NCCSCc1ccc(O)cc1)c1c(Cl)cccc1Cl`, the Activity is 56.7% in the series on H4 [1], 4.4% in the series on H4 [2], 8.7% in the series on H4 [3] and 13.1% in the series on H4 [5].

In the case of `O=C(NCCSCc1ccc(Cl)cc1)c1c(Cl)cccc1Cl`, the Activity in the series on H4 [1] was 36.5%; in the series with H4 [2] it was 3%; in the series with H4 [3] it was -6.4%; in the series with H4 [5], 21.8%.

Consider `COc1cc(Cl)cc(CSCCNC(=O)c2c(Cl)cccc2Cl)c1`, for which the Activity in the series with H4 [1] came out at 81%; with H4 [2], 0.4%; in the series on H4 [3], 0.9%; with H4 [4], 33.5%; in the series with H4 [5], 67.7%; in the series with H4 [6], 49%. The Activity in the series with H4 [7] turned out to be 2.7%.

As for `O=C(NCCSCc1cccc(Cl)c1)c1c(F)cccc1F`, the Activity in the series with H4 [1] is 21.6%; in the series on H4 [2] it was 8.1%; with H4 [3], 5.1%; in the series with H4 [5], 4.9%.

In the case of `O=C(NCCSCc1cccc(Cl)c1)c1c([N+](=O)[O-])cccc1[N+](=O)[O-]`, the Activity worked out at 52.9% with H4 [1], 17.8% in the series on H4 [2], 0.1% in the series with H4 [3] and 28.8% in the series with H4 [5].

Turning to `O=C(Cc1c(Cl)cccc1Cl)NCCSCc1cccc(Cl)c1`, the Activity in the series with H4 [1] was 13.5%; in the series on H4 [2] it was -0.7%; with H4 [3], -1.3%; with H4 [5] it was 6.7%.

Take `O=C(NCCSCc1ccccc1)c1ccccc1`: the Activity was 5.5% in the series on H4 [1], -4.1% in the series on H4 [2], 0.7% with H4 [3] and -5.7% in the series with H4 [5].

In the case of `COc1cccc(CSCCNC(=O)c2c(Cl)cccc2OC)c1`, the Activity in the series with H4 [1] was -4.7%; in the series on H4 [2], 9.3%; in the series on H4 [3], 1.9%; in the series on H4 [5] it was -2.9%.

Consider `O=C(NCCSCc1cccc(Br)c1)c1c(Br)cccc1Br`, for which the Activity was 87.3% in the series with H4 [1], 23.9% with H4 [2], 9.8% in the series on H4 [3] and 78.6% in the series with H4 [5].

Take `O=C(NCCSCc1cccc(C(F)(F)F)c1)c1c(Cl)cccc1Cl`: the Activity was 93.4% in the series with H4 [1], 47.8% in the series with H4 [2], 19% with H4 [3] and 73.9% in the series on H4 [5].

As to `COc1cccc(CSCCNC(=O)c2c(OC)cccc2OC)c1`, the Activity is -0.6% in the series with H4 [1], 3.9% in the series on H4 [2], 0.5% in the series on H4 [3] and 6.2% with H4 [5].

Take `N#Cc1cccc(CSCCNC(=O)c2c(Cl)cccc2Cl)c1`: the Activity with H4 [1] was 38.7%; in the series with H4 [2] it was 4.3%; with H4 [3] it was -4.8%; with H4 [5], 20%.

As to `NC(=O)c1cccc(CSCCNC(=O)c2c(Cl)cccc2Cl)c1`, the Activity in the series on H4 [1] is 32.3%; with H4 [2], -8.6%; in the series on H4 [3] it was -2.8%; with H4 [5], 6.2%.

With `O=C(NCCSCc1cccc(O)c1O)c1c(Cl)cccc1Cl`, the Activity in the series on H4 [1] is 33.1%; in the series with H4 [2], 14%; with H4 [3] it was -4.8%; with H4 [5], -4.3%.

As to `COc1cccc(CSCCNC(=O)c2c([N+](=O)[O-])cccc2[N+](=O)[O-])c1`, the Activity in the series on H4 [1] is -2.8%; with H4 [2], -3.8%; in the series with H4 [3], 3.7%; in the series with H4 [5] it was -14.1%.

Turning to `Nc1cccc(CSCCNC(=O)c2c(Cl)cccc2Cl)c1`, the Activity in the series with H4 [1] was 17%; in the series with H4 [2] it was 13.1%; with H4 [3], 15.3%; in the series with H4 [5] it was 0.1%.

In the case of `O=C(NCCSCc1cccc(O)c1)c1c(O)cccc1O`, the Activity with H4 [1] was -25.2%; in the series on H4 [2], 14.3%; in the series on H4 [3], 10.5%; with H4 [5] it was -22.5%.

Turning to `O=C(NCCSCc1cccc(Cl)c1)c1ccccc1`, the Activity in the series with H4 [1] was 10.7%; with H4 [2] it was -4.5%; in the series on H4 [3] it was 2.4%; with H4 [5], 0.3%.

As to `O=C(NCCOCc1cccc(Cl)c1)c1c(Cl)cccc1Cl`, the Activity is -5.1% in the series on H4 [1], 4.2% with H4 [2], -9.9% with H4 [3] and 10.5% with H4 [5].

For the compound `CCOC(=O)c1cccc(CSCCNC(=O)c2c(Cl)cccc2Cl)c1`, the Activity in the series on H4 [1] amounted to 10.1%; in the series on H4 [2], 5.4%; in the series on H4 [3], 5.8%; in the series on H4 [5], 3%.

For `N#Cc1c(Cl)cccc1CSCCNC(=O)c1c(Cl)cccc1Cl`, the Activity in the series with H4 [1] turned out to be 52.3%; in the series with H4 [2], 1.3%; with H4 [3] it was 3.5%; with H4 [5], 48.7%.

As for `O=C(NCCSCc1cccc(OCCOCCO)c1)c1c(Cl)cccc1Cl`, the Activity in the series with H4 [1] was 24.3%; in the series on H4 [2], 6.1%; in the series with H4 [3] it was -7.3%; with H4 [5], 17.4%.

In the case of `NC(=O)c1c(Cl)cccc1CSCCNC(=O)c1c(Cl)cccc1Cl`, the Activity in the series on H4 [1] is 49.7%; in the series with H4 [2] it was -5.6%; in the series with H4 [3], 2.5%; with H4 [5], 44.7%.

Regarding `COc1cccc(C[S+]([O-])CCNC(=O)c2c(Cl)cccc2Cl)c1` (stereo unspecified), the Activity was -15.8% in the series with H4 [1], 9.2% with H4 [2], 1.6% with H4 [3] and -13.6% with H4 [5].

On to `O=C(NCCSCc1cccc(F)c1)c1c(F)cccc1F`, for which the Activity in the series on H4 [1] was -15.5%; in the series on H4 [2], 1.8%; in the series on H4 [3], 0.1%; with H4 [5] it was -16.8%.

For `O=C(NCCS(=O)(=O)Cc1cccc(O)c1)c1c(Cl)cccc1Cl`, the Activity is 9.6% in the series on H4 [1], 4.4% with H4 [2], 7.7% in the series on H4 [3] and -10.1% with H4 [5].

As to `O=C(NCCSCc1cccc(Cl)c1)c1c(C(F)(F)F)cccc1C(F)(F)F`, the Activity with H4 [1] is 13.5%; in the series with H4 [2], -0.4%; with H4 [3], -4.2%; in the series with H4 [5], 6.2%.

As for `O=Cc1cccc(CSCCNC(=O)c2c(Cl)cccc2Cl)c1`, the Activity in the series with H4 [1] is 36.4%; with H4 [2], -2.1%; in the series on H4 [3] it was 1.5%; in the series with H4 [5] it was 19.9%.

In the case of `O=C(NCCSCc1cccc(Br)c1)c1c(Cl)cccc1Cl`, the Activity with H4 [1] came to 90.1%; with H4 [2], 38.6%; with H4 [3], 12.3%; with H4 [5] it was 75%.

Take `COc1cc(CSCCNC(=O)c2c(Cl)cccc2Cl)cc(OC)c1`: the Activity with H4 [1] is 80.4%; in the series with H4 [2] it was -8.7%; in the series with H4 [3], 2%; in the series with H4 [5], 47.9%.

Turning to `COc1cccc(CS(=O)(=O)CCNC(=O)c2c(Cl)cccc2Cl)c1`, the Activity with H4 [1] stood at 4.9%; in the series on H4 [2], 8.9%; in the series on H4 [3], 1.2%; in the series on H4 [5], 5.3%.

In the case of `O=C(NCCSCc1cccc(NC(=O)C2CC2)c1)c1c(Cl)cccc1Cl`, the Activity was -2% in the series on H4 [1], 3.2% in the series on H4 [2], 3% in the series with H4 [3] and -21.4% in the series with H4 [5].

As to `COc1cccc(OC)c1C(=O)NCCSCc1cccc(Cl)c1`, the Activity with H4 [1] was 11.2%; in the series on H4 [2], -0.6%; in the series on H4 [3], 7.1%; with H4 [5] it was -13.1%.

The values are drawn from ChEMBL document CHEMBL1165845, “Synthesis and biological evaluation of analogues of a novel inhibitor of beta-amyloid secretion” (J Med Chem, 2010).
